Data reported in ChEMBL document CHEMBL4265975, “Synthesis, biological evaluation and molecular modeling of a novel series of fused 1,2,3-triazoles as potential anti-coronavirus agents” (Bioorg Med Chem Lett, 2018).

Key:
[1] = system: Human adenovirus 2; test: Antiviral activity against Human adenovirus 2 infected in human HEL cells assessed as inhibition of virus-induced cytopathic effect after 3 days by microscopic method; format: functional, organism-based; settings: Human mastadenovirus C, 72 h
In short: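 HEL cells were infected with adenovirus 2 for 2 h. Residual virus was then removed and the cells were incubated with medium containing graded compound concentrations for 3 days at 37°C. Virus-induced cytopathogenicity was scored microscopically.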

[2] = system: Human alphaherpesvirus 2; test: Antiviral activity against Human herpesvirus 2 strain G infected in human HEL cells assessed as inhibition of virus-induced cytopathic effect after 3 days by microscopic method; format: functional, organism-based; settings: Human alphaherpesvirus 2, strain G, 72 h
[3] = Selectivity index, ratio of MCC for HEL cells to EC50 for Vaccinia virus infected in HEL cells; format: toxicity, cell-based; settings: human, read-out: Selectivity Index
In short: (§1)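 SI is MCC divided by EC50. […] MCC was measured in parallel on HEL cells seeded at 5 x 10^3 cells/well, as the lowest concentration causing microscopically visible alteration of cell morphology. The top concentration tested was 100 µM.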

[4] = Selectivity index, ratio of MCC for HEL cells to EC50 for Herpes simplex virus 1 KOS infected in HEL cells; format: toxicity, cell-based; settings: human, read-out: Selectivity Index; in short: as §1
[5] = system: Vaccinia virus; test: Antiviral activity against Vaccinia virus infected in human HEL cells assessed as inhibition of virus-induced cytopathic effect after 3 days by microscopic method; format: functional, organism-based; settings: Orthopoxvirus vaccinia, 72 h
[6] = system: Human coronavirus 229E; test: Antiviral activity against Human coronavirus 229E infected in HEL cells assessed as reduction in virus-induced pathogenicity after 3 days by microscopic method; format: functional, organism-based; settings: 72 h
[7] = Cytotoxicity against HEL cells assessed as alteration in cell morphology after 3 days by microscopic method; format: cell-based; settings: human
In short: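 HEL cells were seeded at 5 x 10^3 cells/well and exposed to graded compound concentrations, up to 100 μM, in parallel with the antiviral assay. Cell morphology was examined by light microscopy. MCC is the minimum concentration causing a microscopically detectable alteration of normal cell morphology.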

[8] = Selectivity index, ratio of MCC for HEL cells to EC50 for Human coronavirus 229E infected in HEL cells; format: toxicity, cell-based; settings: read-out: Selectivity Index; in short: as §1
[9] = system: Human alphaherpesvirus 1; test: Antiviral activity against Herpes simplex virus 1 KOS infected in human HEL cells assessed as inhibition of virus-induced cytopathic effect after 3 days by microscopic method; format: functional, organism-based; settings: Human alphaherpesvirus 1, KOS, 72 h
[10] = Selectivity index, ratio of MCC for HEL cells to EC50 for Human adenovirus 2 infected in HEL cells; format: toxicity, cell-based; settings: read-out: Selectivity Index; in short: as §1
[11] = system: Human alphaherpesvirus 1; test: Antiviral activity against acyclovir-resistant TK-defecient Herpes simplex virus 1 KOS infected in human HEL cells assessed as inhibition of virus-induced cytopathic effect after 3 days by microscopic method; format: functional, organism-based; settings: Human alphaherpesvirus 1, KOS, 72 h
[12] = Selectivity index, ratio of MCC for HEL cells to EC50 for acyclovir-resistant TK-defecient Herpes simplex virus 1 KOS infected in HEL cells; format: toxicity, cell-based; settings: human, read-out: Selectivity Index; in short: as §1
[13] = Selectivity index, ratio of MCC for HEL cells to EC50 for Herpes simplex virus 2 strain G infected in HEL cells; format: toxicity, cell-based; settings: human, read-out: Selectivity Index; in short: as §1

Compound | EC50 [1] [µM] | EC50 [2] [µM] | selectivity ratio [3] | selectivity ratio [4] | EC50 [5] [µM] | EC50 [6] [µM] | MCC at 72 h [7] [µM] | selectivity ratio [8] | EC50 [9] [µM] | selectivity ratio [10] | EC50 [11] [µM] | selectivity ratio [12] | selectivity ratio [13]
CCOC(=O)C1(Cc2ccccc2)CN(c2ccccc2)Cc2nnn(CCCCCO)c21 (centres undefined) | > 100 | > 100 | > 8 | > 8 | > 100 | > 100 | > 100 | > 8 | > 100 | > 8 | > 100 | > 8 | > 8
CCOC(=O)C1(Cc2ccccc2)CN(c2ccccc2)Cc2nnn(Cc3ccc(F)cc3)c21 (centres undefined) | > 100 | > 100 | > 8 | > 8 | > 100 | 8.95 | ≥ 100 | > 8 | > 100 | > 8 | > 100 | > 8 | > 8
CCOC(=O)C1(Cc2ccccc2)CN(c2ccccc2)Cc2nnn(Cc3ccccc3Cl)c21 (centres undefined) | > 100 | > 100 | > 8 | > 8 | > 100 | > 100 | > 100 | > 8 | > 100 | > 8 | > 100 | > 8 | > 8
